From PMC5292677 (Leukemia, 2016)

System: patients with myelofibrosis
Test: Phase I safety: drug-related adverse events, DLTs, tolerability
Type: in vivo, human
Method in brief: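 Design was 3+3 dose escalation of oral test compound QD (75–400 mg) or BID (100–400 mg) in 28-day cycles. AEs were graded by CTCAE v4.0 with causality, alongside labs, ECGs, vital signs and physical exams. A DLT was grade 4 cytopenia, other grade 3/4 hematologic toxicity, or grade 3/4 non-hematologic toxicity, excluding manageable GI events. The population was all patients dosed ≥1 time.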

C[C@H](Nc1cc(-c2cnn(C)c2)cc(Nc2cnccn2)n1)c1ccc(F)cc1 [NS-018]
Drug-related anemia, all grades (75 mg QD (n=3)): 0 n (%)
Drug-related diarrhea, all grade (75 mg QD (n=3)): 0 n (%)
Drug-related dizziness, all grade (75 mg QD (n=3)): 0 n (%)
Drug-related esophageal reflux, all grade (75 mg QD (n=3)): 0 n (%)
Drug-related headache, all grade (75 mg QD (n=3)): 0 n (%)
Drug-related nausea, all grade (75 mg QD (n=3)): 0 n (%)
Drug-related paresthesia, all grade (75 mg QD (n=3)): 0 n (%)
Drug-related thrombocytopenia, Grade 1/2 (75 mg QD (n=3)): 0 n (%)
Drug-related thrombocytopenia, Grade 3 (75 mg QD (n=3)): 0 n (%)
Drug-related thrombocytopenia, Grade 4 (75 mg QD (n=3)): 1 (33) n (%)
Drug-related thrombocytopenia, all grades (75 mg QD (n=3)): 1 (33) n (%)
Drug-related vomiting, all grade (75 mg QD (n=3)): 0 n (%)
Drug-related weight increased, all grade (75 mg QD (n=3)): 0 n (%)
Drug-related anemia, all grades (100 mg BID (n=5)): 0 n (%)
Drug-related diarrhea, all grade (100 mg BID (n=5)): 0 n (%)
Drug-related dizziness, all grade (100 mg BID (n=5)): 0 n (%)
Drug-related esophageal reflux, all grade (100 mg BID (n=5)): 0 n (%)
Drug-related headache, all grade (100 mg BID (n=5)): 0 n (%)
Drug-related nausea, all grade (100 mg BID (n=5)): 0 n (%)
Drug-related paresthesia, all grade (100 mg BID (n=5)): 0 n (%)
Drug-related thrombocytopenia, Grade 1/2 (100 mg BID (n=5)): 0 n (%)
Drug-related thrombocytopenia, Grade 3 (100 mg BID (n=5)): 1 (20) n (%)
Drug-related thrombocytopenia, Grade 4 (100 mg BID (n=5)): 0 n (%)
Drug-related thrombocytopenia, all grades (100 mg BID (n=5)): 1 (20) n (%)
Drug-related vomiting, all grade (100 mg BID (n=5)): 0 n (%)
Drug-related weight increased, all grade (100 mg BID (n=5)): 0 n (%)
Drug-related anemia, all grades (125 mg QD (n=4)): 0 n (%)
Drug-related diarrhea, all grade (125 mg QD (n=4)): 0 n (%)
Drug-related dizziness, all grade (125 mg QD (n=4)): 0 n (%)
Drug-related esophageal reflux, all grade (125 mg QD (n=4)): 0 n (%)
Drug-related headache, all grade (125 mg QD (n=4)): 0 n (%)
Drug-related nausea, all grade (125 mg QD (n=4)): 0 n (%)
Drug-related paresthesia, all grade (125 mg QD (n=4)): 0 n (%)
Drug-related thrombocytopenia, all grades (125 mg QD (n=4)): 0 n (%)
Drug-related vomiting, all grade (125 mg QD (n=4)): 0 n (%)
Drug-related weight increased, all grade (125 mg QD (n=4)): 0 n (%)
Drug-related anemia, all grades (200 mg BID (n=12)): 0 n (%)
Drug-related diarrhea, all grade (200 mg BID (n=12)): 2 (17) n (%)
Drug-related diarrhea, grade 3 or 4 (200 mg BID (n=12)): 0 n (%)
Drug-related dizziness, all grade (200 mg BID (n=12)): 1 (8) n (%)
Drug-related dizziness, grade 3 or 4 (200 mg BID (n=12)): 0 n (%)
Drug-related esophageal reflux, all grade (200 mg BID (n=12)): 0 n (%)
Drug-related headache, all grade (200 mg BID (n=12)): 0 n (%)
Drug-related nausea, all grade (200 mg BID (n=12)): 1 (8) n (%)
Drug-related nausea, grade 3 or 4 (200 mg BID (n=12)): 0 n (%)
Drug-related paresthesia, all grade (200 mg BID (n=12)): 0 n (%)
Drug-related thrombocytopenia, Grade 1/2 (200 mg BID (n=12)): 1 (8) n (%)
Drug-related thrombocytopenia, all grades (200 mg BID (n=12)): 1 (8) n (%)
Drug-related vomiting, all grade (200 mg BID (n=12)): 0 n (%)
Drug-related weight increased, all grade (200 mg BID (n=12)): 0 n (%)
Drug-related anemia, Grade 1/2 (200 mg QD (n=9)): 1 (11) n (%)
Drug-related anemia, all grades (200 mg QD (n=9)): 1 (11) n (%)
Drug-related diarrhea, all grade (200 mg QD (n=9)): 2 (22) n (%)
Drug-related diarrhea, grade 3 or 4 (200 mg QD (n=9)): 0 n (%)
Drug-related dizziness, all grade (200 mg QD (n=9)): 0 n (%)
Drug-related esophageal reflux, all grade (200 mg QD (n=9)): 0 n (%)
Drug-related headache, all grade (200 mg QD (n=9)): 0 n (%)
Drug-related nausea, all grade (200 mg QD (n=9)): 1 (11) n (%)
Drug-related nausea, grade 3 or 4 (200 mg QD (n=9)): 0 n (%)
Drug-related paresthesia, all grade (200 mg QD (n=9)): 0 n (%)
Drug-related thrombocytopenia, all grades (200 mg QD (n=9)): 0 n (%)
Drug-related vomiting, all grade (200 mg QD (n=9)): 2 (22) n (%)
Drug-related vomiting, grade 3 or 4 (200 mg QD (n=9)): 0 n (%)
Drug-related weight increased, all grade (200 mg QD (n=9)): 2 (22) n (%)
Drug-related weight increased, grade 3 or 4 (200 mg QD (n=9)): 0 n (%)
Drug-related anemia, Grade 1/2 (250 mg BID (n=8)): 1 (13) n (%)
Drug-related anemia, Grade 3 (250 mg BID (n=8)): 0 n (%)
Drug-related anemia, Grade 4 (250 mg BID (n=8)): 0 n (%)
Drug-related anemia, all grades (250 mg BID (n=8)): 1 (13) n (%)
Drug-related diarrhea, all grade (250 mg BID (n=8)): 0 n (%)
Drug-related dizziness, all grade (250 mg BID (n=8)): 1 (13)/1 (13) n (%)
Drug-related dizziness, grade 3 or 4 (250 mg BID (n=8)): 1 (13)/1 (13) n (%)
Drug-related esophageal reflux, all grade (250 mg BID (n=8)): 1 (13) n (%)
Drug-related esophageal reflux, grade 3 or 4 (250 mg BID (n=8)): 0 n (%)
Drug-related headache, all grade (250 mg BID (n=8)): 0 n (%)
Drug-related nausea, all grade (250 mg BID (n=8)): 2 (25) n (%)
Drug-related nausea, grade 3 or 4 (250 mg BID (n=8)): 1 (13) n (%)
Drug-related paresthesia, all grade (250 mg BID (n=8)): 0 n (%)
Drug-related thrombocytopenia, Grade 1/2 (250 mg BID (n=8)): 2 (25) n (%)
Drug-related thrombocytopenia, Grade 3 (250 mg BID (n=8)): 0 n (%)
Drug-related thrombocytopenia, Grade 4 (250 mg BID (n=8)): 1 (13) n (%)
Drug-related thrombocytopenia, all grades (250 mg BID (n=8)): 3 (38) n (%)
Drug-related vomiting, all grade (250 mg BID (n=8)): 0 n (%)
Drug-related weight increased, all grade (250 mg BID (n=8)): 0 n (%)
DLT: grade 3 QT prolongation (250 mg BID cohort): 1 patient
Patients who discontinued owing to AEs (beyond DLT) (300 mg BID): 3 patients
Rate of discontinuations owing to AEs (300 mg BID): 38%
Drug-related anemia, Grade 1/2 (300 mg BID (n=12)): 1 (8) n (%)
Drug-related anemia, Grade 3 (300 mg BID (n=12)): 2 (17) n (%)
Drug-related anemia, Grade 4 (300 mg BID (n=12)): 0 n (%)
Drug-related anemia, all grades (300 mg BID (n=12)): 3 (25) n (%)
Drug-related diarrhea, all grade (300 mg BID (n=12)): 1 (8) n (%)
Drug-related diarrhea, grade 3 or 4 (300 mg BID (n=12)): 0 n (%)
Drug-related dizziness, all grade (300 mg BID (n=12)): 3 (25) n (%)
Drug-related dizziness, grade 3 or 4 (300 mg BID (n=12)): 0 n (%)
Drug-related esophageal reflux, all grade (300 mg BID (n=12)): 1 (8) n (%)
Drug-related esophageal reflux, grade 3 or 4 (300 mg BID (n=12)): 0 n (%)
Drug-related headache, all grade (300 mg BID (n=12)): 0 n (%)
Drug-related nausea, all grade (300 mg BID (n=12)): 4 (33) n (%)
Drug-related nausea, grade 3 or 4 (300 mg BID (n=12)): 0 n (%)
Drug-related paresthesia, all grade (300 mg BID (n=12)): 2 (17) n (%)
Drug-related paresthesia, grade 3 or 4 (300 mg BID (n=12)): 1 (8) n (%)
Drug-related thrombocytopenia, Grade 1/2 (300 mg BID (n=12)): 3 (25) n (%)
Drug-related thrombocytopenia, Grade 3 (300 mg BID (n=12)): 1 (8) n (%)
Drug-related thrombocytopenia, Grade 4 (300 mg BID (n=12)): 0 n (%)
Drug-related thrombocytopenia, all grades (300 mg BID (n=12)): 4 (33) n (%)
Drug-related vomiting, all grade (300 mg BID (n=12)): 0 n (%)
Drug-related weight increased, all grade (300 mg BID (n=12)): 1 (8) n (%)
Drug-related weight increased, grade 3 or 4 (300 mg BID (n=12)): 0 n (%)
